Laboratory results from ChEMBL document CHEMBL4513216, “Probing the Open Global Health Chemical Diversity Library for Multistage-Active Starting Points for Next-Generation Antimalarials” (ACS Infect Dis, 2020).

Assay: Toxicity liver stage against HepG2, at 10uM
Type: cell-based
Design: test concentration 10 uM, cell line HepG2-A16-CD81EGFP
Conditions: human, HepG2-A16-CD81EGFP cells; read-out: INHIBITION
Procedure, shortened: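 Uninfected HepG2-A16-CD81EGFP cells, 3 × 10^3 per well, 1536-well, plated on prespotted compound at 10 μM final, parasite-free screening media added to match infected plates; puromycin 10 μM positive, DMSO 0.5% negative; run in parallel with 48 h PbLuc assay at 37 °C, 5% CO2; viability by CellTiter-Glo luminescence, normalized to controls.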

SMILES	cytotoxicity at 10 µM
COc1ccc(S(=O)(=O)NCCCc2nnc3nc(C)cc(C)n23)cc1	5.05%
O=C(C1CC1)N1CCC2(CC1)CNCc1ccccc12	1.79%
Cc1nn(C)c2c(NCc3ccccc3F)nc(C3CC3)nc12	15.5%
CC1CCCN(c2ncc(-c3ccccc3F)c(-c3nccn3C)n2)C1 (stereo not given)	26.8%
CCOc1cc([C@H]2N[C@@H](c3nc(C)cs3)Cc3ccsc32)ccc1OC	24.3%
CNC(=O)c1sc2ccccc2c1C1CCN(c2cc(C)nc(C)n2)C1 (stereo not given)	10.8%
CC(=O)N1CCCC(c2nc(N(C)C)ncc2-c2cccc(F)c2)C1 (stereo not given)	-34.8%
CC(O)c1cccc(OCc2ccon2)c1 (stereo not given)	-5.28%
COc1ncnc(N)c1CNCCc1ccccc1	-3.15%
CCn1c(C)cc(C(=O)N2CCC(NC(=O)c3ccc(C)o3)CC2)c1C	-7.45%
O=C(c1ccccc1)C1CCN(c2cncc(-n3cccn3)n2)CC1	0.935%
O=C(CN1C(=O)c2ccccc2CS1(=O)=O)c1ccccc1	15.3%
Cc1ccc(CN(C)C(=O)CN2CCCCC2Cn2cncn2)cc1 (stereo not given)	17.7%
CCS(=O)(=O)CCN1CCC(N(C)Cc2ncc(C)o2)C1 (stereo not given)	1.75%
COc1ccc(C(=O)N(c2ccc(OC)c(F)c2)C(C)C)cn1	-1.94%
COCCN(C)c1ccc(NCc2cscn2)nc1	0.513%
Cn1nc2c(cc1=O)CN(CCOc1ccccc1C#N)CC2	18%
CC(C)(C)n1cc(CNc2ccc(CNS(C)(=O)=O)cc2)cn1	16.1%
OC(COCc1cccs1)Cn1cc(Cl)cn1 (stereo not given)	-0.574%
CCN1CCN(c2ccccc2NC(=O)N(C)C2CCSC2)CC1 (stereo not given)	-56.7%
NC(=O)c1cc(C2CCCN(CCc3ccc4c(c3)CCO4)C2)n[nH]1 (stereo not given)	-1.92%
Cc1nn(C)c(C)c1C1CCCN1Cc1cn2ccsc2n1 (stereo not given)	-51.6%
N#Cc1cc(Cn2cnc(C3CCC3)cc2=O)ccc1F	-0.908%

SMILES	cytotoxicity at 10 µM
O=C(C1CCOCC1)N1CCC2(CC1)CN(c1ccsc1)C(=O)CO2	-63.4%
NCCSc1nccc(-c2cnc(C3CC3)nc2-c2ccco2)n1	-7.19%
Cc1nc(CN2CCCC(CCc3ccccc3C(F)(F)F)C2)co1 (stereo not given)	0.663%
Cc1ccc(-c2cn[nH]c2C2CCCN(c3cc(N)ncn3)C2)cc1 (stereo not given)	55.4%
CN1CCC(N(C)CCC(=O)N2CCC(CCc3ccccc3)CC2)C1 (stereo not given)	-5.87%
Cc1nn(C)c2nc(N(C)CC3CCN(CC(C)C)C3)sc12 (stereo not given)	-8.13%
CCCc1ccc(C(C)Nc2ncnc3c2CCNC3)cc1 (stereo not given)	28.1%
CC1CCCN1Cc1cccc(C(=O)Nc2ccc3[nH]c(=O)oc3c2)c1 (stereo not given)	-13.4%
COCc1noc(Cn2c(=O)[nH]c3ccccc32)n1	4.84%
CC(C)c1cc(NC2CCN(C(=O)N3CCCC3)CC2)ncn1	10.2%
O=C(CCC1CCCN(C(=O)CCc2ccc(F)c(F)c2)C1)NC1CC1 (stereo not given)	2.49%
CNC(=O)[C@@H]1C[C@@H](N)CN1c1nnc(-c2ccccc2)s1	-36%
Fc1cccc(OC2CCN(CCn3cc4ccccc4n3)CC2)c1	8.33%
c1ccc2sc(N3CCCN(c4ncnc5c4CCNC5)CC3)nc2c1	31.2%
C1CN(Cc2noc(C3CC3)n2)CCN(Cc2nnc(C3CC3)o2)C1	-10.9%
CC(C)c1cc(NC(=O)CN2CCC(N3CCCCC3)CC2)on1	-9.68%
O=C(c1ccc[nH]1)N1CCn2cc(Cn3cccn3)nc2C1	-81.9%
COc1ccc(CN2CCC3(CCCN(c4ncc(F)cn4)C3)C2)cc1 (stereo not given)	62.8%
COc1ccc(C[C@H]2CN(c3cc(OC)ncn3)CC[C@H]2OC)cc1	54.5%
CN(C)C(=O)CC1CC2(CCN(Cc3ccco3)CC2)c2ccccc21 (stereo not given)	-11.3%
COc1c(CNC2CCSc3ccc(F)cc32)c(C)nn1C (stereo not given)	32.8%
O=C1CO[C@@H]2CN(CC3CC3)C[C@H]2N1Cc1cccc(F)c1	-69.9%
